# ChEMBL document CHEMBL1121486, “Synthesis of nitrosourea derivatives of pyridine and piperidine as potential anticancer agents” (1980)
# Where “and” joins values, the source holds several entries; their conditions need not be identical. Equal values may be shown once.
# How the values were obtained:
# 3EM 37 [1] = assay: Compound tested for activity against 3EM 37 mouse ependymoblastoma after single ip injection on day 1 at optimal dose of 100 mg/kg (Dose range 200-12.5); assay type: functional; conditions: route intraperitoneal
# 3EM 37 [2] = assay: Compound tested for toxicity against 3EM 37 Mouse Ependymoblastoma after single ip injection on day 1 at optimal dose (OD) of 100 mg/kg on the 5th day after the injection of the compound; (10/10); assay type: functional; conditions: route intraperitoneal
# 3EM 37 [3] = assay: Effect of compound on 3EM 37 mouse ependymoblastoma after single ip injection on day 1 recorded as animal weight difference of the treated and the control (T-C) at OD of 100 mg/kg; assay type: functional; conditions: route intraperitoneal
# 3EM 37 [4] = assay: Effect of compound on 3EM 37 mouse ependymoblastoma after single ip injection on day 1 recorded as percentage of cured animals at OD of 100 mg/kg; assay type: functional; conditions: route intraperitoneal
# L1210 [5] = assay: Compound tested for activity against mouse leukemia L1210 tumor (Intracerebrally implanted) after single ip injection on day 1 at optimal dose of 100 mg/kg (Dose range 200-12.5); assay type: functional; conditions: route intraperitoneal
# L1210 [6] = assay: Compound tested for activity against mouse leukemia L1210 tumor (Intraperitoneally implanted) after single ip injection on day 1 at optimal dose of 100 mg/kg (Dose range 200-12.5); assay type: functional; conditions: route intraperitoneal
# Outline: (§1)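 L1210 leukaemia implanted intraperitoneally in mice. Compound given over a dose range (mg/kg); optimum dose selected. Survivors for toxicity recorded day 5 post-injection. Measures: T – C body weight difference (g), % T/C, and cures, defined as 30-day survivors.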
# L1210 [7] = assay: The effect of compound on mouse leukemia L1210 tumor (Intraperitoneally implanted)after single dose injected intraperitoneally on day 1 […] at OD of 100 mg/kg; assay type: functional; conditions: route intraperitoneal
# L1210 [8] = assay: Compound tested for toxicity against mouse leukemia L1210 tumor (Intracerebrally implanted) after single ip injection on day 1 at optimal dose (OD) of 100 mg/kg on the 5th day after the injection of the compound; (6/6); assay type: functional; conditions: route intraperitoneal
# L1210 [9] = assay: Compound tested for toxicity against mouse leukemia L1210 tumor (Intraperitoneally implanted) after single ip injection on day 1 at optimal dose (OD) of 100 mg/kg on the 5th day after the injection of the compound; (6/6); assay type: functional; conditions: route intraperitoneal
# [10] = test system: Lewis lung carcinoma cell line; assay: Effect of compound on Lewis Lung carcinoma after single dose injected intraperitoneally on day 1 recorded as animal weight difference of the treated and the control (T-C) at OD of 64 mg/kg; assay type: functional, Mus musculus; conditions: route intraperitoneal
# Mus musculus [11] = assay: Compound tested for the effect on total white blood cell count and reported as percentage change from control on day 7 at 53 mg/kg (ip); assay type: functional
# Outline: (§2)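 Total white blood cell count in mice. Treatment was intraperitoneal at the listed mg/kg doses, 10 mice per group. Counts were taken on days 3, 5 and 7 and expressed as % change from control, with the control being each group's predose value. Significance was taken at p ≤ 0.05.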
# Mus musculus [12] = assay: Compound tested for the effect on total white blood cell count and reported as percentage change from control on day 5 at 53 mg/kg (ip); assay type: functional; outline: as §2
# Mus musculus [13] = assay: Compound tested for the effect on total white blood cell count and reported as percentage change from control on day 7 at 106 mg/kg (ip); assay type: functional; outline: as §2
# Mus musculus [14] = assay: Compound tested for the effect on total white blood cell count and reported as percentage change from control on day 7 at 13.25 mg/kg (ip); assay type: functional; outline: as §2
# Mus musculus [15] = assay: Compound tested for the effect on total white blood cell count and reported as percentage change from control on day 3 at 106 mg/kg (ip); assay type: functional; outline: as §2
# Mus musculus [16] = assay: Compound tested for the effect on total white blood cell count and reported as percentage change from control on day 3 at 13.25 mg/kg (ip); assay type: functional; outline: as §2
# Mus musculus [17] = assay: Compound tested for the effect on total white blood cell count and reported as percentage change from control on day 3 at 26.5 mg/kg (ip); assay type: functional; outline: as §2
# Mus musculus [18] = assay: Compound tested for the effect on total white blood cell count and reported as percentage change from control on day 3 at 53 mg/kg (ip); assay type: functional; outline: as §2
# Mus musculus [19] = assay: Compound tested for the effect on total white blood cell count and reported as percentage change from control on day 5 at 106 mg/kg (ip); assay type: functional; outline: as §2
# Mus musculus [20] = assay: Compound tested for the effect on total white blood cell count and reported as percentage change from control on day 5 at 13.25 mg/kg (ip); assay type: functional; outline: as §2
# P388 [21] = assay: Compound tested for toxicity against mouse P388 cell (Intraperitoneally implanted) after single ip injection on day 1 at optimal dose (OD) of 100 mg/kg on the 5th day after the injection of the compound; (6/6); assay type: functional; conditions: route intraperitoneal
# P388 [22] = assay: Effect of compound on P388 cell after single ip injection on day 1 recorded as animal weight difference of the treated and the control (T-C) at OD of 100 mg/kg; assay type: functional, Mus musculus; conditions: route intraperitoneal
# Outline: (§3)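 Mice bore intraperitoneally implanted P-388 leukaemia and were dosed across a mg/kg range, with an optimum dose picked. Toxicity survivors were scored on day 5 after injection. Outcomes were T – C animal weight difference (g) and % T/C. A cure was a 30-day survivor.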
# P388 [23] = assay: The effect of compound on P388 cell after single dose injected intraperitoneally on day 1 […] at OD of 100 mg/kg; assay type: functional, Mus musculus; conditions: route intraperitoneal; outline: as §3
# P388 [24] = assay: Compound tested for activity against mouse leukemia L1210 tumor (Intraperitoneally implanted) after single ip injection on day 1 at optimal dose of 100 mg/kg (Dose range 200-6.25); assay type: functional; conditions: route intraperitoneal; outline: as §1
# [25] = test system: Lewis lung carcinoma cell line; assay: Compound tested for activity against Lewis lung carcinoma after single ip injection on day 1 at optimal dose of 64 mg/kg (Dose range 64-2); conditions: route intraperitoneal
# [26] = test system: Lewis lung carcinoma cell line; assay: Effect of compound on Lewis Lung carcinoma after single dose injected intraperitoneally on day 1 recorded as percentage of cured animals at OD of 64 mg/kg; conditions: Mus musculus, route intraperitoneal
# L1210 [27] = assay: Compound tested for activity against mouse leukemia L1210 tumor (Intraperitoneally implanted) after single ip injection on day 1 at optimal dose of 100 mg/kg (Dose range 100-6.25); assay type: functional; conditions: route intraperitoneal; outline: as §1
# L1210 [28] = assay: Effect of compound on mouse leukemia L1210 tumor (Intraperitoneally implanted) after single dose injected intraperitoneally on day 1 recorded as animal weight difference of the treated and the control (T-C) at OD of 100 mg/kg; assay type: functional; conditions: route intraperitoneal; outline: as §1
# L1210 [29] = assay: The effect of compound on mouse leukemia L1210 tumor (Intracerebrally implanted) after single dose injected intraperitoneally on day 1 […] at OD of 100 mg/kg; assay type: functional; conditions: route intraperitoneal
# [30] = test system: Lewis lung carcinoma cell line; assay: Effect of compound on Lewis Lung carcinoma after single ip injection on day 1 recorded as animal weight difference of the treated and the control (T-C) at OD of 64-2 mg/kg; assay type: functional, Mus musculus
# Mus musculus [31] = assay: Compound tested for the effect on total white blood cell count and reported as percentage change from control on day 7 at 75 mg/kg (ip); assay type: functional; outline: as §2
# Mus musculus [32] = assay: Compound tested for the effect on total white blood cell count and reported as percentage change from control on day 7 at 8.38 mg/kg (ip); assay type: functional; outline: as §2
# Mus musculus [33] = assay: Compound tested for the effect on total white blood cell count and reported as percentage change from control on day 5 at 75 mg/kg (ip); assay type: functional; outline: as §2
# Mus musculus [34] = assay: Compound tested for the effect on total white blood cell count and reported as percentage change from control on day 5 at 8.38 mg/kg (ip); assay type: functional; outline: as §2
# Mus musculus [35] = assay: Compound tested for the effect on total white blood cell count and reported as percentage change from control on day 7 at 18.75 mg/kg (ip); assay type: functional; outline: as §2
# Mus musculus [36] = assay: Compound tested for the effect on total white blood cell count and reported as percentage change from control on day 7 at 37.5 mg/kg (ip); assay type: functional; outline: as §2
# Mus musculus [37] = assay: Compound tested for the effect on total white blood cell count and reported as percentage change from control on day 3 at 18.75 mg/kg (ip); assay type: functional; outline: as §2
# Mus musculus [38] = assay: Compound tested for the effect on total white blood cell count and reported as percentage change from control on day 3 at 37.5 mg/kg (ip); assay type: functional; outline: as §2
# Mus musculus [39] = assay: Compound tested for the effect on total white blood cell count and reported as percentage change from control on day 3 at 75 mg/kg (ip); assay type: functional; outline: as §2
# Mus musculus [40] = assay: Compound tested for the effect on total white blood cell count and reported as percentage change from control on day 3 at 8.38 mg/kg (ip); assay type: functional; outline: as §2
# Mus musculus [41] = assay: Compound tested for the effect on total white blood cell count and reported as percentage change from control on day 5 at 18.75 mg/kg (ip); assay type: functional; outline: as §2
# Mus musculus [42] = assay: Compound tested for the effect on total white blood cell count and reported as percentage change from control on day 5 at 37.5 mg/kg (ip); assay type: functional; outline: as §2
# [43] = test system: 3EM 37 ependymoblastoma (Mus musculus); assay: Compound tested for activity against 3EM 37 mouse ependymoblastoma after single ip injection on day 1 at optimal dose of 100 mg/kg (Dose range 200-12.5); conditions: route intraperitoneal
# [44] = test system: Lewis lung carcinoma cell line; assay: Effect of compound on Lewis Lung carcinoma after single dose injected intraperitoneally on day 1 recorded as percentage of cured animals at OD of 64 mg/kg; conditions: Mus musculus, route intraperitoneal; remark: listed apart in the source
# 3EM 37 [45] = assay: Compound tested for toxicity against 3EM 37 mouse ependymoblastoma after single ip injection on day 1 at optimal dose (OD) of 100 mg/kg on the 5th day after the injection of the compound; (10/10); conditions: route intraperitoneal
smiles,measurement,setting,value
O=C(O)/C=C\C(=O)O.O=NN(CCCl)C(=O)NC1CCN(Cc2ccccc2)CC1,Optimal dose,3EM 37 [1],100 mg/kg
same,Survival,3EM 37 [2],10
same,T-C,3EM 37 [3],-1.2 g
same,T/C,3EM 37 [4],242%
same,Optimal dose,L1210 [5],100 mg/kg
same,Optimal dose,L1210 [6],100 mg/kg
same,T/C,L1210 [7]; 100 mg/kg,379% and 151%
same,Survival,L1210 [8],6
same,Survival,L1210 [9],6
same,T-C,[10],-2.9 g
same,Change,Mus musculus [11],14% and 7%
same,Change,Mus musculus [12],-5% and 5%
same,Change,Mus musculus [13],1%
same,Change,Mus musculus [14],8%
same,Change,Mus musculus [15],-67%
same,Change,Mus musculus [16],3%
same,Change,Mus musculus [17],12%
same,Change,Mus musculus [18],-22%
same,Change,Mus musculus [19],-35%
same,Change,Mus musculus [20],18%
same,Survival,P388 [21],6
same,T-C,P388 [22],-4.5 g
same,T/C,P388 [23],361%
same,Optimal dose,P388 [24],100 mg/kg
same,Optimal dose,[25],64 mg/kg
same,T/C,[26],>353%
O=C(O)/C=C\C(=O)O.O=NN(CCCl)C(=O)NC1CCCN(Cc2ccccc2)C1 (stereo unspecified),T/C,3EM 37 [4],223%
same,Optimal dose,L1210 [5],100 mg/kg
same,Optimal dose,L1210 [27],100 mg/kg
same,T-C,L1210 [28],-5 g
same,T/C,L1210 [29],192%
same,T/C,L1210 [7],340%
same,Survival,L1210 [8],6
same,Survival,L1210 [9],6
same,Optimal dose,[30],64 mg/kg
same,T-C,[10],-3.7 g
same,Change,Mus musculus [31],11%
same,Change,Mus musculus [32],23%
same,Change,Mus musculus [33],-45%
same,Change,Mus musculus [34],15%
same,Change,Mus musculus [35],40%
same,Change,Mus musculus [36],60%
same,Change,Mus musculus [37],-26%
same,Change,Mus musculus [38],-20%
same,Change,Mus musculus [39],-63%
same,Change,Mus musculus [40],-19%
same,Change,Mus musculus [41],-5%
same,Change,Mus musculus [42],16%
same,Optimal dose,[43],100 mg/kg
same,T/C,[44],259%
same,Survival,3EM 37 [45],10
